Results taken from ChEMBL document CHEMBL4823270, “A first-in-class anticancer dual HDAC2/FAK inhibitors bearing hydroxamates/benzamides capped by pyridinyl-1,2,4-triazoles” (Eur J Med Chem, 2021).
Calls of active or inactive are those of the source. The rule behind the calls is not given here.

Tests used:
HCT-116 = test: Growth inhibition of human HCT-116 cells at 10 uM incubated for 24 hrs by MTT assay relative to control; format: functional; settings: read-out: GI
Method in brief: (§1)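 Cells seeded at 1 × 10^4 per well, cultured overnight, then exposed to 10 μM compound or DMSO (negative control) for 24 h. After a PBS wash, MTT (2 mg/ml) was added for 4 h at 37°C and formazan dissolved in DMSO. OD read at 570 nm. Growth inhibition = 1 − (OD treated/OD control); at least three independent experiments.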

HT-29 = test: Growth inhibition of human HT-29 cells at 10 uM incubated for 24 hrs by MTT assay relative to control; format: functional; settings: read-out: GI; method in brief: as §1
K562 = test: Growth inhibition of human K562 cells at 10 uM incubated for 24 hrs by MTT assay relative to control; format: functional; settings: read-out: GI; method in brief: as §1
KG-1 = test: Growth inhibition of human KG-1 cells at 10 uM incubated for 24 hrs by MTT assay relative to control; format: functional; settings: KG-1, 24 h; method in brief: as §1
A498 [1] = test: Growth inhibition of human A498 cells at 10 uM incubated for 24 hrs by MTT assay relative to control; format: functional; settings: read-out: GI; method in brief: as §1
CAKI-1 [2] = test: Growth inhibition of human CAKI-1 cells at 10 uM incubated for 24 hrs by MTT assay relative to control; format: functional; settings: read-out: GI; method in brief: as §1
A498 [3] = test: Antiproliferative activity against human A498 cells assessed as cell growth inhibition incubated for 24 hrs by MTT assay; format: functional, cell-based; settings: A498, 24 h
CAKI-1 [4] = test: Antiproliferative activity against human CAKI-1 cells assessed as cell growth inhibition incubated for 24 hrs by MTT assay; format: functional, cell-based; settings: CAKI-1, 24 h
Histone deacetylase 1 = Histone deacetylase 1 (Homo sapiens, UniProt Q13547); test: Inhibition of human full-length recombinant HDAC1 preincubated for 5 mins followed by HDAC substrate addition and further incubated for 45 mins by fluorescence microplate reader assay
Sequence of Histone deacetylase 1 (Q13547 whole entry): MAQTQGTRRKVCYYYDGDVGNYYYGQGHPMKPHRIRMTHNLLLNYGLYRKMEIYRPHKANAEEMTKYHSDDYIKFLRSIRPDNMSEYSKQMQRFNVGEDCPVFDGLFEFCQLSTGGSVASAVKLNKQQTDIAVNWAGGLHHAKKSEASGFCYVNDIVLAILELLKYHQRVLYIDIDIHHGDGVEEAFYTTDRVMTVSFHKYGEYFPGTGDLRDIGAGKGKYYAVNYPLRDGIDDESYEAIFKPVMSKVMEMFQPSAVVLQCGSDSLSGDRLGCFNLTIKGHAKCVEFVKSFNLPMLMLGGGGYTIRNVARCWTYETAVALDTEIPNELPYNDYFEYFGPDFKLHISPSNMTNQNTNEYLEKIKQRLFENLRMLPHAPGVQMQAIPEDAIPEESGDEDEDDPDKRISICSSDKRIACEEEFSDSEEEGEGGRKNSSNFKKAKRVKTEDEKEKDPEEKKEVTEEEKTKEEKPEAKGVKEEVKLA

Histone deacetylase 2 [5] = molecular target: T1, Histone deacetylase 2 (Homo sapiens, UniProt Q92769); test: Inhibition of human full-length recombinant HDAC2 preincubated for 5 mins followed by HDAC substrate addition and further incubated for 45 mins by fluorescence microplate reader assay
T1 sequence (Q92769 whole entry): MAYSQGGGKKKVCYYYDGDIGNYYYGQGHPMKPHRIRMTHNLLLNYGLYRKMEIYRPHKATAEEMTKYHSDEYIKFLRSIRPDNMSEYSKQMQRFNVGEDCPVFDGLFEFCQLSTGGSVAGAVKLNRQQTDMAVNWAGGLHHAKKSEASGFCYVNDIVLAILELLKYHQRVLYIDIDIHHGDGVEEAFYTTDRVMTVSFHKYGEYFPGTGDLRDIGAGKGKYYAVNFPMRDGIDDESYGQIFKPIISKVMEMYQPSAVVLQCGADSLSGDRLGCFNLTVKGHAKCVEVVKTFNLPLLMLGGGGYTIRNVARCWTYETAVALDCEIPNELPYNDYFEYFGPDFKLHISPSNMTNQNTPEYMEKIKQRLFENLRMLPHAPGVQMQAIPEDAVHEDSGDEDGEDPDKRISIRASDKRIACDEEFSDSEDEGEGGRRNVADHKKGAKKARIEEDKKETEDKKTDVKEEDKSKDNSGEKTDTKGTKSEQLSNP

Histone deacetylase 3 = Histone deacetylase 3 (Homo sapiens, UniProt O15379); test: Inhibition of human full-length recombinant HDAC3 preincubated for 5 mins followed by HDAC substrate addition and further incubated for 45 mins by fluorescence microplate reader assay
Sequence of Histone deacetylase 3 (O15379 whole entry): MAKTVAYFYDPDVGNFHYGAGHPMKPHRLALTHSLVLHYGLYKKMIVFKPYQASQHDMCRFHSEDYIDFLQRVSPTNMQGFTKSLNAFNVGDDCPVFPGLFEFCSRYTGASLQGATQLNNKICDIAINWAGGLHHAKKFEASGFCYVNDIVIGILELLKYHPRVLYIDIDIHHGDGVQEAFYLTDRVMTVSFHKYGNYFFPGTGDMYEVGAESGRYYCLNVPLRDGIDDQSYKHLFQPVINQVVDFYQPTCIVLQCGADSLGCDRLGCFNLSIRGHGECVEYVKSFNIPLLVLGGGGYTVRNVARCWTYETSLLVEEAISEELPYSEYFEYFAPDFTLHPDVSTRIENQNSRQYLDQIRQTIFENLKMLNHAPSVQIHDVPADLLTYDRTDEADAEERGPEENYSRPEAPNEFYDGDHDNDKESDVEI

[6] = molecular target: T2, Protein deacetylase HDAC6 (Homo sapiens, UniProt Q9UBN7); test: Inhibition of human full-length recombinant HDAC6 preincubated for 5 mins followed by HDAC substrate addition and further incubated for 45 mins by fluorescence microplate reader assay
T2 sequence (Q9UBN7 whole entry): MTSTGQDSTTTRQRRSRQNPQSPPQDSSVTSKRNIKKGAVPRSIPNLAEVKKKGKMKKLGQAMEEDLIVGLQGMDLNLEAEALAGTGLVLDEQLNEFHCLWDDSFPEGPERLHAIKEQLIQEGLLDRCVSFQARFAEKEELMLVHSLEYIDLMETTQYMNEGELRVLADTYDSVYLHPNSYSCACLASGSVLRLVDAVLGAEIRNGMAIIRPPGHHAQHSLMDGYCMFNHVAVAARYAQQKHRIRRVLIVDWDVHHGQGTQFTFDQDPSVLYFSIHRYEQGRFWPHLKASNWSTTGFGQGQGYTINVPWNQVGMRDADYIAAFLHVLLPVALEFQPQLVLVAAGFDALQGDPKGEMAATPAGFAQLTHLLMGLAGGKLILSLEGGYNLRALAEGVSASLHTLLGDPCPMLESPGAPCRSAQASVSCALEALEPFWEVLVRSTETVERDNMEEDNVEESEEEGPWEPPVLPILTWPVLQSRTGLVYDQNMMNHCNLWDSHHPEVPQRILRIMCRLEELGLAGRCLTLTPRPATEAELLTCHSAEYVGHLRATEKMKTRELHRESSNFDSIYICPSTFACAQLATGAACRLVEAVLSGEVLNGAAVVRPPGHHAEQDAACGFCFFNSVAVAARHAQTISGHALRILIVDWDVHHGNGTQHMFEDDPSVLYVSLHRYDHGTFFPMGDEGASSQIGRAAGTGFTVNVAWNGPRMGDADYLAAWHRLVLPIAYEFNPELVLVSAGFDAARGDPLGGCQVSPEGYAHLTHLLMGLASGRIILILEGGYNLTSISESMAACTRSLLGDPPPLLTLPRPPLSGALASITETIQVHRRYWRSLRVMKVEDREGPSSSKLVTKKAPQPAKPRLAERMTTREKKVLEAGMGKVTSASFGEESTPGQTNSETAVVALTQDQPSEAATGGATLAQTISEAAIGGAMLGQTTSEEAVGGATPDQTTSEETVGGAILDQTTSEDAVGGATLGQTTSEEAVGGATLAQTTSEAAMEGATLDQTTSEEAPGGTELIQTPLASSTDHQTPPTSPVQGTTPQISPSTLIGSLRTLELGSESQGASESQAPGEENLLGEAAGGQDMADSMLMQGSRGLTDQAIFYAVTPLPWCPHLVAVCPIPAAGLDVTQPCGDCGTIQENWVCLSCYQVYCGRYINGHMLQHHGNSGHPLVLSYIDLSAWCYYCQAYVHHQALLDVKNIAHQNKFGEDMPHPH

Histone deacetylase 8 = molecular target: T3, Histone deacetylase 8 (Homo sapiens, UniProt Q9BY41); test: Inhibition of human full-length recombinant C-terminal His-tagged HDAC8 expressed in baculovirus infected Sf9 insect cells preincubated for 5 mins followed by HDAC substrate addition and further incubated for 45 mins by fluorescence microplate reader assay
T3 sequence (Q9BY41 whole entry): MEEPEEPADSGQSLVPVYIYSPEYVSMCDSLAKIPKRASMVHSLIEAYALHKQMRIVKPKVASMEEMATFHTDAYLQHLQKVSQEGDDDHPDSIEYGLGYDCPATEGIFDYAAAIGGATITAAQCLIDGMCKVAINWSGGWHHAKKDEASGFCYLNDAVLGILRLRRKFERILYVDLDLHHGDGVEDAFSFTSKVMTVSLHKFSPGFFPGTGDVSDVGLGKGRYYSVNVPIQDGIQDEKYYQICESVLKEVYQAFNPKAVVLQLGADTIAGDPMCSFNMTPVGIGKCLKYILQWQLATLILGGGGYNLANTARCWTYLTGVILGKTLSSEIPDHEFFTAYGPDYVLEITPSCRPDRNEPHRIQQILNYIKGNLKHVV

Focal adhesion kinase 1 [7] = molecular target: T4, Focal adhesion kinase 1 (Homo sapiens, UniProt Q05397); test: Inhibition of FAK (unknown origin) by FRET-based Z'-Lyte assay
Method in brief: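 Recombinant FAK kinase activity measured with the FRET-based Z'-LYTE format; the same platform was used for a kinase panel (FAK, FLT, FRK, IGF-1R, BTK). IC50 values determined.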
Target sequence in this assay (Q05397 whole entry): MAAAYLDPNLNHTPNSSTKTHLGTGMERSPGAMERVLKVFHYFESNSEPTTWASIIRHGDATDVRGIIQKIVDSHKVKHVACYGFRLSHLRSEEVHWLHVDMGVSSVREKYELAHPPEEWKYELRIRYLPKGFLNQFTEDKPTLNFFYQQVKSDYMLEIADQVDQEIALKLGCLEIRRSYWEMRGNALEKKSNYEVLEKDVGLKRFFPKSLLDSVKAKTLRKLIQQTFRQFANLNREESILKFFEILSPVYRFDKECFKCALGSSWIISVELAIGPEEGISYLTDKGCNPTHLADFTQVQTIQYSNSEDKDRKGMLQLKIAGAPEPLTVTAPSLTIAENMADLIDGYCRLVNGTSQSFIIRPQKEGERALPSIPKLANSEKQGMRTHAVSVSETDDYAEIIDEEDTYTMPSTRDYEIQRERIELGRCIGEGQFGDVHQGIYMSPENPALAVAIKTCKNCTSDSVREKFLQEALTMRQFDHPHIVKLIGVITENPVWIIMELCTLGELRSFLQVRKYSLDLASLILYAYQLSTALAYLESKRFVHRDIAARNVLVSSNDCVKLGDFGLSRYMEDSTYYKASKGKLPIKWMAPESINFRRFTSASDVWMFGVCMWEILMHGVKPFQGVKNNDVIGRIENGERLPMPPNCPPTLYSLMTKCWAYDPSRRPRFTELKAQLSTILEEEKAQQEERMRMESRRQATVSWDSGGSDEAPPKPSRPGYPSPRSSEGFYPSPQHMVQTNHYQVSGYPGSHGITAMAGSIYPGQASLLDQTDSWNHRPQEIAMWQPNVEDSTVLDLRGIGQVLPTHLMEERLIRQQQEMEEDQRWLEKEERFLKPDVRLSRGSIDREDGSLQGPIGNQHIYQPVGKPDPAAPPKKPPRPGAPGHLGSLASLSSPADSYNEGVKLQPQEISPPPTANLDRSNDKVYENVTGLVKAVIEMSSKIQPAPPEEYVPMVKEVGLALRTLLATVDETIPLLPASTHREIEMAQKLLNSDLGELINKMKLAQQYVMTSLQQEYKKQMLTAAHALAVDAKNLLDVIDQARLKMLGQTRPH

Histone deacetylase 2 [8] = molecular target: T1, Histone deacetylase 2; test: Inhibition of HDAC2 in human A498 cells assessed as reduction in HDAC2 expression by Western blot analysis; format: cell-based
Method in brief: (§2)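 40 μg protein (Bradford) resolved by SDS-PAGE, transferred to PVDF, blocked 1 h in milk or BSA. Primary antibody overnight, HRP secondary 1 h, ECL detection; β-actin as loading control.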

Histone deacetylase 2 [9] = molecular target: T1, Histone deacetylase 2; test: Inhibition of HDAC2 in human CAKI-1 cells assessed as reduction in HDAC2 expression by Western blot analysis; format: cell-based; method in brief: as §2
Focal adhesion kinase 1 [10] = molecular target: T4, Focal adhesion kinase 1; test: Inhibition of FAK in human A498 cells assessed as reduction in FAK phosphorylation by Western blot analysis; format: cell-based; method in brief: as §2
Target sequence in this assay (Q05397 2-1052 limits assumed): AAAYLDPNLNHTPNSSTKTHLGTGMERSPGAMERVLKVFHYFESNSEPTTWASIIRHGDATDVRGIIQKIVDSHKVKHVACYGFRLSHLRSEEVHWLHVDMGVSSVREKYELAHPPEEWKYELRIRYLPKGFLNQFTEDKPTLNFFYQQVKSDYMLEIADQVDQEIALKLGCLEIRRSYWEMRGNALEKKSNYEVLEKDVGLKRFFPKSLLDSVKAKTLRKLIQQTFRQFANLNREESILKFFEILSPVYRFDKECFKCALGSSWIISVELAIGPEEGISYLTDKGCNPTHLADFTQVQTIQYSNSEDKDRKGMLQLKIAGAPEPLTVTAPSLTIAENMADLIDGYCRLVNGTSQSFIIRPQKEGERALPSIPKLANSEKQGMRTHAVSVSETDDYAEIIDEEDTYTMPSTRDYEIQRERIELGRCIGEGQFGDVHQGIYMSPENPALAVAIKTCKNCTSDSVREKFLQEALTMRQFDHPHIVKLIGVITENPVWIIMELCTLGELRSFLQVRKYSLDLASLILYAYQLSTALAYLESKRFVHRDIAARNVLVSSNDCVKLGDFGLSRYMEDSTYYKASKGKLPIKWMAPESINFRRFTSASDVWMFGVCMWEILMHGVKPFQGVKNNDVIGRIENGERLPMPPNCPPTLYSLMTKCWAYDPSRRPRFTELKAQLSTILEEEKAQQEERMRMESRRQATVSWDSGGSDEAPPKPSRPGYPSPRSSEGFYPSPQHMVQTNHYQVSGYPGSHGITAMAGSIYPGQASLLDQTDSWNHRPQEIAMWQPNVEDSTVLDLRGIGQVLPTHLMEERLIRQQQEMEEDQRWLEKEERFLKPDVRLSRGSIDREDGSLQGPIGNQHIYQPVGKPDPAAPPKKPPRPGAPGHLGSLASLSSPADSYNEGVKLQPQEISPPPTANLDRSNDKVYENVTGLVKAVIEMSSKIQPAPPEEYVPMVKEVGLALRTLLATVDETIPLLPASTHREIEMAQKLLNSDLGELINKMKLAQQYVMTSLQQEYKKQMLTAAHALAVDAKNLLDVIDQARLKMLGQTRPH

Focal adhesion kinase 1 [11] = molecular target: T4, Focal adhesion kinase 1; test: Inhibition of FAK in human CAKI-1 cells assessed as reduction in FAK phosphorylation by Western blot analysis; format: cell-based; method in brief: as §2
Target sequence in this assay (Q05397 2-1052 limits assumed): as above

Compound	inhibition of growth at 10 µM (HCT-116) [%]	inhibition of growth at 10 µM (HT-29) [%]	inhibition of growth at 10 µM (K562) [%]	inhibition in vitro at 10 µM (KG-1) [%]	inhibition of growth at 10 µM (A498 [1]) [%]	inhibition of growth at 10 µM (CAKI-1 [2]) [%]	IC50 (A498 [3]) [µM]	IC50 (CAKI-1 [4]) [µM]	IC50 (Histone deacetylase 1) [µM]	IC50 (Histone deacetylase 2 [5]) [µM]	IC50 (Histone deacetylase 3) [µM]	IC50 [6] [µM]	IC50 (Histone deacetylase 8) [µM]	IC50 (Focal adhesion kinase 1 [7]) [µM]	inhibition (Histone deacetylase 2 [8])	inhibition (Histone deacetylase 2 [9])	inhibition (Focal adhesion kinase 1 [10])	inhibition (Focal adhesion kinase 1 [11])
CCn1c(SCCCCCC(=O)Nc2ccccc2N)nnc1-c1ccncc1	6.35	18.6	10.4	3.64	22.3	8.91	77.6	98.3	> 300	27.1	> 300	> 300	198	0.141	–	–	–	–
O=C(NO)c1ccc(CSc2nnc(-c3ccncc3)n2-c2ccccc2)cc1	29.3	42.7	39.1	50.9	56.9	61.9	8.76	7.13	15	9.76	18	6.93	12.8	0.0224	–	–	–	–
Cn1c(SCCCCCC(=O)O)nnc1-c1ccncc1	20.1	34.2	18.2	55.9	45.3	34.7	12.3	16.5	8.93	7.36	84.6	78.4	12	0.0503	–	–	–	–
C=CCn1c(SCCCCCC(=O)Nc2ccccc2N)nnc1-c1ccncc1	90.5	95.5	86.4	94.2	97.7	95.4	1.19	1.34	31	1.4	11	9.79	5.86	0.0143	Active	Active	Active	Active
Nc1ccccc1NC(=O)CCCCCSc1nnc(-c2ccncc2)n1-c1ccccc1	24.5	9.64	15.1	34.9	4.67	1.65	342	215	256	38.7	> 300	159	> 300	0.312	–	–	–	–
CCn1c(SCc2ccc(C(=O)NO)cc2)nnc1-c1ccncc1	1.03	8.34	14.3	7.12	1.67	9.34	203	322	> 300	30.4	174	> 300	> 300	0.254	–	–	–	–
C=CCn1c(SCCCCCC(=O)NO)nnc1-c1ccncc1	2.07	41.3	16.1	5.91	11.1	8.62	76.4	89.4	> 300	11.7	222	288	11.1	0.189	–	–	–	–
